Compound activity deposited in PubChem by The Scripps Research Institute Molecular Screening Center.
Rows were chosen to be rich in hits. Some 1.6% of all compounds tested hit in one or more screens of this group.
MBD2 inh – inhibitors of MBD2 binding to methylated DNA, primary screen, biochemical, TR-FRET, DNA-binding domain, human; MBD2 binding to methylated oligonucleotide; AID 686964, 2013; inhibition, % at 4.4 µM; Methyl-CpG-binding domain protein 2 (Homo sapiens), Q9UBB5; 370,000 compounds, 0.31% hits; in the data active = inhibition above about 13%
Target sequence (Q9UBB5 whole entry, looked up, the tested form may be a part): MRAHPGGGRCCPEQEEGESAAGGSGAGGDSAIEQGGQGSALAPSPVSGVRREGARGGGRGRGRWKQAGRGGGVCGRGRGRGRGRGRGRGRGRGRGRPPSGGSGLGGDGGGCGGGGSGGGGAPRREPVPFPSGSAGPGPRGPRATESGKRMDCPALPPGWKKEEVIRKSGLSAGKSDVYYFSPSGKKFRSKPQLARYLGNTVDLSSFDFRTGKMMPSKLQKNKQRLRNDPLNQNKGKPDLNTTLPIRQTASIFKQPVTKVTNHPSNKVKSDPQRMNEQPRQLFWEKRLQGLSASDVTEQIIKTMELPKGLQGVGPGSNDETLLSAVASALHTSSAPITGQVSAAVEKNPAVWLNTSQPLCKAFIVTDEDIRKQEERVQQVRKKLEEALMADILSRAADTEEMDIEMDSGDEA
UHRF1 binding – UHRF1 methylated DNA binding inhibitors, primary screen, counter-screen for MBD2 inhibitor project, biochemical, TR-FRET, human UHRF1, single concentration; AID 687016, 2013; 370,000 compounds, 0.75% hits; inhibition, % at 4.4 µM; UHRF1 binding to methylated oligo; E3 ubiquitin-protein ligase UHRF1 (Homo sapiens), Q96T88;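 note: UHRF1 SRA domain binding a hemimethylated CpG hairpin DNA probe; 0% = median of test compound wells and 100% = reference inhibitor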
TDP2 absorb – human TDP2 enzyme inhibitors, primary screen, biochemical, epi absorbance, recombinant enzyme; T5PNP hydrolysis, p-nitrophenol absorbance 415 nm; Tyrosyl-DNA phosphodiesterase 2 (Homo sapiens), O95551; inhibition, % at 12.8 µM; AID 720702, 2013; 370,000 compounds, 0.34% hits;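 active = inhibition above the mean of all tested compounds plus 3 SD, set per campaign, cut at about 25% in these data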;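 note: 0% = DMSO with enzyme and 100% = buffer with substrate but no TDP2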
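Read-out basis: percent inhibition. System: recombinant human TDP2. Buffer or medium: Mg2+-containing Tris-HCl buffer, pH 7.5. Repeats: single replicate. Timing: reaction 2 h, 37 °C. Benchmarks: high control without enzyme, low control DMSO plus TDP2. Probe or stimulus: 5 mM T5PNP. Doses: 12.8 µM only. Measured by: epi absorbance of p-nitrophenol freed from T5PNP by hydrolysis.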
LEDGF integ inh – blockers of LEDGF/p75-dependent integrase strand transfer – biochemical, TR-FRET, high throughput, primary screen. HIV-1 integrase (with human LEDGF/p75). TR-FRET IN-LEDGF/p75 DNA integration, Eu/Cy5. inhibition, % at 3.7 µM. 370,000 compounds, 0.64% hits. AID 743269, 2014;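 active = inhibition above the screen-wide mean plus 3 SD, cut at about 13% in these data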;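 note: signal is the Cy5 over europium emission ratio at 671 and 618 nm; 0% = plate median of compound wells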
UHRF1 ctr MBD2 – UHRF1 methylated DNA binding inhibitors, counter-screen for MBD2 inhibitor project, biochemical, TR-FRET, human UHRF1; 1,000 compounds, 25% hits; AID 720530, 2013; UHRF1 binding to methylated oligonucleotide; shares compounds with MBD2 inh; inhibition, % at 4.4 µM;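 note: UHRF1 SRA domain binding a labeled hemimethylated CpG hairpin DNA; 0% = vehicle only and 100% = reference inhibitor with vehicle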
MBD2 DBD conf – inhibitors of MBD2 binding to methylated DNA, confirmation, biochemical, TR-FRET, DNA-binding domain, human. TR-FRET MBD2-DBD binding to methylated oligonucleotide. 1,000 compounds, 26% hits. inhibition, % at 4.4 µM. shares compounds with MBD2 inh; in the data active = inhibition above about 14%
* hit, by the source's call; . = no result shown. Cut-off read from the data, not from the text of the source, unless noted: active = inhibition above about 21%; inactive = the rest.

SMILES	MBD2 inh	UHRF1 binding	TDP2 absorb	LEDGF integ inh	UHRF1 ctr MBD2	MBD2 DBD conf
COc1ccc(-c2cc(-c3nnc(SCC(=O)Nc4ccc(-c5nc6ccc(C)cc6s5)cc4)n3N)[nH]n2)cc1	-3.5	-0.3	0.4	0.4	.	.
COc1ccccc1C(=O)N1CCN(C(=O)[C@@H](Cc2ccccc2)NC(=O)[C@H]2O[C@@H](n3cnc(C(N)=O)n3)[C@H](O)[C@@H]2O)CC1	7.0	0.7	-1.1	1.6	.	.
COc1cccc2c1C(=O)c1c(O)c3c(c(O)c1C2=O)C[C@](O)(C(C)=O)C[C@H]3O[C@@H]1C[C@@H](N)[C@@H](O)[C@@H](C)O1	111.5*	93.0*	-3.9	2.1	100.7*	110.9*
O=C(CSc1nc2ccccc2nc1N1CCCCC1)N1CCN(S(=O)(=O)c2ccccc2)CC1	2.6	-0.2	-9.8	-1.6	.	.
COc1ccc(CN2C3=N[C@H](c4ccccc4)CC(=O)N3/C(=C\c3ccccc3)C2c2ccco2)c(OC)c1 (stereo partly drawn)	5.0	-1.2	-4.2	-2.0	.	.
Cc1ccc(-c2nc3ccc(C)cn3c2CC2CCCCC2)cc1	13.4*	21.7*	-11.8	2.1	7.0	2.2
COC(=O)[C@]12C[C@H](CC(=O)NCC3CCCCC3)C(=O)N(Cc3ccccc3)C1=C[C@H](C(C)(C)C)O[C@@H]2C	19.6*	24.1*	6.5	-0.2	2.9	1.8
CC(=O)Nc1ccc(NC(=O)C(C)OC(=O)C2(c3ccc(Cl)cc3)CCCC2)cc1 (stereo not drawn)	18.6*	25.1*	2.2	8.9	9.7	4.2
O=C(Oc1ccc2c(c1)OCO2)c1cc2c(s1)CCC2	24.8*	35.0*	12.3	12.3	35.8*	28.5*
COC(=O)c1ccc(CSc2nnc(NC(=O)C3CCCO3)s2)cc1 (stereo not drawn)	-1.4	-0.2	7.8	-0.9	.	.
CCCCCCCCN1C(=O)[C@@H](CC(=O)NCCCOCCCC)C[C@@]2(C(=O)OC)C1=C[C@H](COCc1ccccc1)O[C@@H]2C	-6.6	0.4	-0.2	2.0	.	.
COc1ccc(C(C)=O)cc1COC(=O)c1ccc2c(c1)OCO2	13.8*	1.4	-0.1	0.3	8.1	4.3
CCCC1CCC2(CC1)CCC2OC(=S)Nc1ccc(N(C)C)cc1 (stereo not drawn)	-6.8	-2.6	1.7	-0.6	.	.
O=C(CSc1nc2ccsc2c(=O)n1CC1CCC(C(=O)O)CC1)c1ccc(Cl)cc1 (stereo not drawn)	18.8*	14.0	-6.6	-0.8	16.4	9.8
COc1ccc(C(=O)C(=O)N2CCN(C(=O)c3cc(C(F)(F)F)cc(C(F)(F)F)c3)CC2)cc1OC	8.0	5.5	0.6	0.3	.	.
COC(=O)[C@H](CC(C)C)N(Cc1cn(CC2CCCCC2)nn1)S(=O)(=O)c1ccccc1Br	17.3*	18.5	-6.3	4.2	8.2	10.6
CCN(CC(=O)Nc1ccc2c(c1)OCCO2)CC(=O)Nc1ccc(C)c(S(=O)(=O)N(C)C)c1	19.9*	9.2	2.8	0.7	4.8	2.3
Cc1noc(C)c1-c1ccc(C(=O)NCC2CC2)c2occc12	-0.1	-1.0	1.6	0.2	.	.
COc1cc2nc(N3CCNCC3)nc(N)c2cc1OC	13.9*	13.7	11.0	-1.1	31.7*	27.3*
O=C(O)/C(=C\c1ccco1)NC(=O)c1ccco1	-0.3	0.8	-8.5	8.0	.	.
CCOC(=O)[C@H]1[C@H]2COc3ccccc3[C@@H]2N2C(=O)c3ccccc3NC(=O)[C@@]12C	17.8*	19.6	-0.5	0.0	6.5	2.5
Cn1c(=O)cc(OCCCC(=O)Nc2cc(-c3ccncc3)ccn2)c2ccccc21	-3.2	-3.6	-3.2	-0.5	.	.
c1ccc(SC23CC4CC(CC(C4)C2)C3)nc1	13.2*	0.6	0.5	-5.0	8.4	3.1
O=C(COC(=O)c1ccc([N+](=O)[O-])s1)NC(=O)NCc1ccccc1	-1.0	-0.4	21.4	0.3	.	.
CCC[C@H]1[C@@H](OC(=O)N2CCCC2)CC[C@@]23CCCN2C(=O)CCC[C@@H]13	-5.2	-0.8	-1.9	1.6	.	.
SMILES	MBD2 inh	UHRF1 binding	TDP2 absorb	LEDGF integ inh	UHRF1 ctr MBD2	MBD2 DBD conf
O=C(O)c1ccccc1-c1ccc(/C=C/c2cc(C(F)(F)F)[nH]c(=O)n2)o1	-9.7	-18.2	-3.5	5.4	.	.
CN(C)c1ncc(C2=C(Cl)C(=O)C(N3CCCC3)=C(Cl)C2=O)s1	24.3*	72.6*	27.3*	62.8*	36.4*	24.0*
C#CCNC(=O)C[C@H]1C(=O)N(CCCOC)C2=CCCCC[C@]21C(=O)OC	-2.5	2.8	-12.1	3.9	.	.
Nc1ncc(C(=O)O)c(-c2ccccc2)n1	37.3*	2.1	-2.0	-1.5	6.4	1.5
COC(=O)[C@]12C[C@H](CC(=O)NCC34CC5CC(CC(C5)C3)C4)C(=O)N(CCc3ccc(OC)c(OC)c3)C1=C[C@H](COCc1ccccc1)O[C@@H]2C	8.6	1.9	-5.7	-0.3	.	.
CCN(CC)C(=O)CC[C@@H]1CC[C@]2(CCCN(Cc3ccc(Br)cc3)C2)O1	-3.8	-1.4	4.0	6.8	.	.
CS(=O)(=O)Nc1cccc(NC(=O)c2ccc(-n3ccnc3)c3ccoc23)c1	14.2*	17.6	-3.5	8.7	12.8	12.9
N#Cc1ccc(CSc2nnc(NC(=O)C3CCCO3)s2)cc1 (stereo not drawn)	16.7*	24.5*	2.8	2.9	6.6	1.8
Cc1ccc(S(=O)(=O)Nc2ccccc2N=Cc2c(F)c(F)c(F)c(F)c2F)cc1	13.8*	-1.1	0.0	2.4	5.0	1.7
NC(=O)COC(=O)c1cc(Cl)cc(Cl)c1N	32.3*	4.6	-12.0	-9.4	2.8	1.7
CC(COc1ccc(Br)cc1)CN1CCC(C(O)(c2ccccc2)c2ccccc2)CC1 (stereo not drawn)	-1.4	0.1	-7.2	-5.2	.	.
O=[N+]([O-])c1c(NCCCO)cc(Sc2ccc(Cl)cc2)c2nonc12	-6.3	8.5	0.3	-1.8	.	.
CCCCOc1ccc(C(=O)Nc2ccc(N3CCN(C(=O)C(C)C)CC3)cc2)cc1	33.0*	-1.9	-12.3	0.5	7.5	3.8
CCN(CC(=O)Nc1c(F)cccc1F)C(=O)/C=C/c1ccc2ccccc2n1	29.6*	63.8*	-6.5	9.9	65.5*	57.8*
COc1ccc2c(c1)CCCN2C(=O)C1CCCN(S(=O)(=O)c2c(C(C)C)cc(C(C)C)cc2C(C)C)C1 (stereo not drawn)	6.6	0.5	14.1	3.2	.	.
O=S(=O)(NCc1ccc2c(c1)OCO2)c1cccc(F)c1	-2.5	-0.7	7.3	2.7	.	.
